# Assay results pooled from the literature.
# Lines come from different studies, so protocols differ.
# Target: Aurora kinase C (AURKC, Homo sapiens, UniProt Q9UQB9)
# Residues used in one study (Q9UQB9 1-309): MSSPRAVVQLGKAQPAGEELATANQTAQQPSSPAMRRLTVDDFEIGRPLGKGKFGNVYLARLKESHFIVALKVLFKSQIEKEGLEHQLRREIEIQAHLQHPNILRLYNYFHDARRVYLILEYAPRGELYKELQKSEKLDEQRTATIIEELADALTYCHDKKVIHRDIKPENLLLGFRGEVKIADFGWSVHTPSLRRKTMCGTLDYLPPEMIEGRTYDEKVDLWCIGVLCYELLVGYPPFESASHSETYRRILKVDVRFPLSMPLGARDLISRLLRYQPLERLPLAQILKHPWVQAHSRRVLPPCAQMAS
Compound,read-out,technique,tested at,remaining binding
Nc1ncc2c(n1)-c1c([nH]c3ccc(C#CC4CC4)cc13)CCCC2,binding,competition with immobilised ligand,1 µM,86%
Cn1nc(C(F)(F)F)cc1-c1cnc(N2CCc3cc(S(=O)(=O)Nc4c(F)cc(Cl)cc4F)cc(N4CCCC4=O)c32)nc1,cell-free assay,competition with immobilised ligand,1 µM,100%
CN(C)c1nccc(-c2cnc3ncccn23)n1,binding,,1 µM,100%
CC(=O)Nc1c(C(C)=O)c(=O)n(C)c2nc(-c3ccc(Cl)cc3Cl)c(-c3ccc(Cl)cc3)cc12,cell-free assay,competition with immobilised ligand,1 µM,100%
c1cnn2ncc(-c3ccnc(N4CCC45COC5)n3)c2c1,binding,,1 µM,96%
O=C(NCCCN1CCOCC1)c1ccc(Nc2ncc(Cl)c(-c3ccc(Cl)s3)n2)cc1,binding,competition with immobilised ligand,1 µM,5.5%
CCN1CCN(Cc2ccc(C(=O)Nc3ccc(C)c(Oc4ccc5c(c4)CC(=O)N5)c3)cc2C(F)(F)F)CC1,binding,competition with immobilised ligand,1 µM,91%
CC1CCCN1c1nccc(-c2cnn3ncccc23)n1 (stereo not shown),binding,,1 µM,89%
O=C(NCC1CCOCC1)c1n[nH]cc1NC(=O)c1c(F)cccc1F,binding,competition with immobilised ligand,1 µM,79%
O=C(NCCCN1CCOCC1)c1ccc(Nc2nccc(-c3cc4ccccc4s3)n2)cc1,binding,competition with immobilised ligand,1 µM,32%
O=C(N1CCS(=O)(=O)CC1)N1C[C@H](c2ccc(OC(F)(F)F)cc2)C[C@H](c2nc(C3CC3)no2)C1,cell-free assay,competition with immobilised ligand,1 µM,99%
CNC(=O)[C@@H]1CC[C@@H](n2c(-c3ccc4cnccc4c3)nc3ccc(C(=O)NCc4cccc(C(N)=O)c4)cc32)C1,binding,competition with immobilised ligand,1 µM,100%
COc1ccc2c(O[C@@H]3C[C@H]4C(=O)N[C@]5(C(=O)O)CC5/C=C\CCCCC[C@H](NC(=O)OC5CCCC5)C(=O)N4C3)cc(-c3csc(NC(=O)C(C)C)n3)nc2c1C (stereo partly shown),cell-free assay,competition with immobilised ligand,1 µM,96%
CN(C)c1nccc(-c2cnn3ncccc23)n1,binding,,1 µM,100%
O=C(Nc1cccnn1)N1CCC(=Cc2cccc(Oc3ccc(C(F)(F)F)cn3)c2)CC1,cell-free assay,competition with immobilised ligand,1 µM,100%
O=C(c1ccc(Nc2ncc(Cl)c(-c3ccc(Cl)s3)n2)cc1)N1CCC(N2CCCC2)CC1,binding,competition with immobilised ligand,1 µM,2.8%
C[C@@H]1CCN(c2nccc(-c3cnn4ncccc34)n2)C1,binding,,1 µM,98%
CO[C@@H](C)c1c(Nc2ccc([C@H](N(C)C(=O)C3CCS(=O)(=O)CC3)C(F)(F)F)cc2)cnc2cc(Cl)nn12,cell-free assay,competition with immobilised ligand,1 µM,77%
CN(CCCC(F)(F)F)c1nccc(-c2cnn3ncccc23)n1,binding,,1 µM,100%
CNC(=O)Nc1ccc2c(c1)CC[C@@]21OC(=O)N(CC(=O)N(Cc2ccc(F)cc2)[C@@H](C)C(F)(F)F)C1=O,cell-free assay,competition with immobilised ligand,1 µM,100%
N[C@H]1CCN(c2nccc(-c3cnn4ncccc34)n2)C1,binding,,1 µM,97%
COc1ncc2cc3ccccc3nc2c1C#N,cell-free assay,competition with immobilised ligand,5 µM,100%
